How the values were obtained:
[1] = Growth inhibition of human EKVX cells assessed as cell growth at 10 uM after 48 hrs by sulforhodamine B assay; format: functional; conditions: read-out: Activity
How it was run: (§1)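 NCI-60 single-dose screen at 10 µM: cells in RPMI 1640 with 5% FBS, preincubated 24 h, then exposed 48 h at 37 °C. TCA fixation (16% final for suspension cells), SRB staining, absorbance 515 nm. Percent growth relative to time-zero and untreated control plates; negative values indicate cell kill.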

CCRF-CEM = assay: Growth inhibition of human CCRF-CEM cells after 48 hrs by sulforhodamine B assay; format: functional
How it was run: (§2)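 NCI-60 screen: cells in RPMI 1640 with 5% FBS and 2 mM glutamine, 5000–40,000 cells/well, preincubated 24 h. Five concentrations (10-fold dilutions; 100 to 0.001 µM) applied for 48 h at 37 °C. TCA fixation, SRB stain, absorbance at 515 nm. Time-zero plates included; GI50 where 100×(T−T0)/(C−T0)=50.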

SF-295 = assay: Growth inhibition of human SF295 cells assessed as cell growth at 10 uM after 48 hrs by sulforhodamine B assay; format: functional; conditions: SF-295, 48 h, read-out: Activity
How it was run: (§3)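 Single-dose NCI-60 screen: adherent cells in RPMI 1640 with 5% FBS were exposed to 10 µM for 48 h at 37 °C after a 24 h preincubation. They were fixed in situ with cold TCA (10% final), stained with 0.4% SRB in 1% acetic acid, solubilized in 10 mM Tris base, and read at 515 nm. Percent growth was taken relative to time-zero and control plates.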

[2] = Growth inhibition of human EKVX cells after 48 hrs by sulforhodamine B assay; format: functional; how it was run: as §2
RPMI-8226 = assay: Growth inhibition of human RPMI8226 cells after 48 hrs by sulforhodamine B assay; format: functional; conditions: RPMI-8226, 48 h
How it was run: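 NCI-60 suspension lines in RPMI 1640 with 5% FBS and 2 mM L-glutamine, preincubated 24 h. A five-concentration 10-fold series (0.001–100 µM) was given for 48 h at 37 °C. Settled cells were fixed with 80% TCA (16% final), stained with SRB, and read at 515 nm. GI50 was taken where 100×(T−T0)/(C−T0)=50, with T0 plates fixed at drug addition.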

HOP-92 [3] = assay: Growth inhibition of human HOP92 cells assessed as cell growth at 10 uM after 48 hrs by sulforhodamine B assay; format: functional; conditions: HOP-92, 48 h, read-out: Activity; how it was run: as §1
M14 = assay: Growth inhibition of human M14 cells after 48 hrs by sulforhodamine B assay; format: functional; conditions: M14, 48 h; how it was run: as §2
NCI-H460 = assay: Growth inhibition of human NCI-H460 cells after 48 hrs by sulforhodamine B assay; format: functional; conditions: NCI-H460, 48 h
How it was run: (§4)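 NCI-60 panel cells grown in RPMI 1640 with 5% FBS and 2 mM L-glutamine, seeded at 5000–40,000 cells/well and preincubated 24 h. Five 10-fold dilutions (0.001–100 µM) from DMSO stocks were added for 48 h at 37 °C. Adherent cells were fixed with cold TCA (10% final) for 60 min at 4 °C, stained with 0.4% SRB, and read at 515 nm. GI50 was set where 100×(T−T0)/(C−T0)=50.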

UACC-257 = assay: Growth inhibition of human UACC257 cells assessed as cell growth at 10 uM after 48 hrs by sulforhodamine B assay; format: functional; conditions: UACC-257, 48 h, read-out: Activity
How it was run: (§5)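 Single-dose NCI-60 test at 10 µM. Cells were grown in RPMI 1640 with 5% FBS and 2 mM L-glutamine, preincubated 24 h, with T0 plates TCA-fixed. Exposure was 48 h at 37 °C, 5% CO2. Cells were fixed with cold TCA (final 10%, 4 °C, 60 min), stained with SRB and read at 515 nm. Percent growth was taken relative to T0 and untreated control; negative values denote cell kill.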

OVCAR-5 = assay: Growth inhibition of human OVCAR5 cells assessed as cell growth at 10 uM after 48 hrs by sulforhodamine B assay; format: functional; conditions: OVCAR-5, 48 h, read-out: Activity; how it was run: as §3
SN12C = assay: Growth inhibition of human SN12C cells assessed as cell growth at 10 uM after 48 hrs by sulforhodamine B assay; format: functional; conditions: read-out: Activity; how it was run: as §5
[4] = Growth inhibition of human HCC2998 cells after 48 hrs by sulforhodamine B assay; format: functional; conditions: HCC 2998, 48 h; how it was run: as §2
NCI-H226 = assay: Growth inhibition of human NCI-H226 cells assessed as cell growth at 10 uM after 48 hrs by sulforhodamine B assay; format: functional; conditions: NCI-H226, 48 h, read-out: Activity; how it was run: as §3
MCF7 [5] = assay: Growth inhibition of human MCF7 cells assessed as cell growth at 10 uM after 48 hrs by sulforhodamine B assay; format: functional; conditions: MCF7, 48 h, read-out: Activity; how it was run: as §3
HOP-92 [6] = assay: Growth inhibition of human HOP92 cells after 48 hrs by sulforhodamine B assay; format: functional; conditions: HOP-92, 48 h; how it was run: as §2
[7] = Antiproliferative activity against mouse +SA cells by MTT assay; format: functional, cell-based; conditions: +SA cell
How it was run: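 Mouse +SA mammary epithelial cells in serum-free DMEM/F12 with BSA, transferrin, insulin and EGF. Compounds from DMSO stock conjugated to BSA (overnight, 37 °C); 0–40 µM, final DMSO <0.1%. MTT 0.42 mg/mL for 4 h at 37 °C, isopropanol solubilization, OD 570 nm. Cell number from a standard curve; IC50 by non-linear regression.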

MDA-MB-468 = assay: Growth inhibition of human MDA-MB-468 cells assessed as cell growth at 10 uM after 48 hrs by sulforhodamine B assay; format: functional; conditions: MDA-MB-468, 48 h, read-out: Activity; how it was run: as §3
IGROV-1 = assay: Growth inhibition of human IGROV1 cells assessed as cell growth at 10 uM after 48 hrs by sulforhodamine B assay; format: functional; conditions: IGROV-1, 48 h, read-out: Activity; how it was run: as §1
OVCAR-4 = assay: Growth inhibition of human OVCAR4 cells after 48 hrs by sulforhodamine B assay; format: functional; conditions: OVCAR-4, 48 h; how it was run: as §4
MCF7 [8] = assay: Antiproliferative activity against human MCF7 cells by MTT assay; format: functional, cell-based
How it was run: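 Cells plated at 8 × 10^3/well (MDA-MB-231) or 10^4/well (MCF7) in 96-well plates. Compounds fed in media with 5% FBS (MDA-MB-231) or 1% FBS (MCF7). MTT read-out of viable cells.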

DU-145 = assay: Growth inhibition of human DU145 cells assessed as cell growth at 10 uM after 48 hrs by sulforhodamine B assay; format: functional; conditions: DU-145, 48 h, read-out: Activity; how it was run: as §1
BT-549 = assay: Growth inhibition of human BT549 cells after 48 hrs by sulforhodamine B assay; format: functional; conditions: BT-549, 48 h; how it was run: as §2
A498 = assay: Growth inhibition of human A498 cells after 48 hrs by sulforhodamine B assay; format: functional; conditions: A498, 48 h; how it was run: as §2
HT-29 = assay: Growth inhibition of human HT-29 cells assessed as cell growth at 10 uM after 48 hrs by sulforhodamine B assay; format: functional; conditions: HT-29, 48 h, read-out: Activity; how it was run: as §1
LOX IMVI = assay: Growth inhibition of human LOXIMVI cells after 48 hrs by sulforhodamine B assay; format: functional; how it was run: as §2

Row | SMILES | growth at 10 µM [1] | GI50 (CCRF-CEM) | growth at 10 µM (SF-295) | GI50 [2] | GI50 (RPMI-8226) | GI50 (M14) | GI50 (NCI-H460) | growth at 10 µM (UACC-257) | growth at 10 µM (OVCAR-5) | growth at 10 µM (SN12C) | GI50 [4] | growth at 10 µM (NCI-H226) | growth at 10 µM (MCF7 [5]) | GI50 (HOP-92 [6]) | IC50 [7] | growth at 10 µM (MDA-MB-468) | growth at 10 µM (IGROV-1) | GI50 (OVCAR-4) | growth at 10 µM (DU-145) | GI50 (BT-549) | other results
1 | CC(C)=CCC/C(C)=C/CC/C(C)=C/CC[C@]1(C)CCc2c3c(cc(C)c2O1)OCN(CCCCCO)C3 | 90.5% | 7.83 µM | 103% | 6.08 µM | 9.91 µM | 6.63 µM | 5.18 µM | 83.8% | 87.3% | 67.4% | 2.53 µM | 98.4% | -63.6% | 5.42 µM | 0.7 µM | 43% | 53.1% | 5.68 µM | 37.2% | 7.34 µM | growth at 10 µM (HOP-92 [3]): 62.3%; IC50 (MCF7 [8]): 9.1 µM; GI50 (A498): 5.76 µM; growth at 10 µM (HT-29): -34.9%; GI50 (LOX IMVI): 6.07 µM
2 | COc1ccc(CCN2COc3cc(C)c4c(c3C2)CC[C@@](C)(CC/C=C(\C)CC/C=C(\C)CCC=C(C)C)O4)cc1OC | 85.5% | 3.32 µM | 99.2% | 2.69 µM | 3.07 µM | 1.79 µM | 2.18 µM | 71.8% | 42.7% | 37% | 1.48 µM | 112% | -65.7% | 1.55 µM | 0.87 µM | -25.4% | 31.8% | 1.63 µM | -4.93% | 1.97 µM | growth at 10 µM (HOP-92 [3]): 32.7%; GI50 (A498): 1.8 µM; growth at 10 µM (HT-29): 0.54%; GI50 (LOX IMVI): 1.77 µM
3 | CC(C)=CCC/C(C)=C/CC/C(C)=C/CC[C@]1(C)CCc2c3c(cc(C)c2O1)OCN(CCc1ccc(O)cc1)C3 | 90.7% | 1.75 µM | 102% | 6.13 µM | 4.03 µM | 6.66 µM | 1.12 µM | 105% | 91.2% | 65.6% | 1.71 µM | 88.7% | -86.3% | 4 µM | 0.91 µM | -44.6% | 0.45% | 5.36 µM | 42.1% | 7.06 µM | growth at 10 µM (HOP-92 [3]): 69.1%; IC50 (MCF7 [8]): 18.2 µM; GI50 (A498): 6.21 µM; growth at 10 µM (HT-29): 18.6%; GI50 (LOX IMVI): 2.09 µM
4 | CC(C)=CCC/C(C)=C/CC/C(C)=C/CC[C@]1(C)CCc2c3c(cc(C)c2O1)OCN(C1CCN(Cc2ccccc2)CC1)C3 | 78% | 0.308 µM | 93.2% | 1.69 µM | 0.324 µM | 1.89 µM | 0.618 µM | 93% | 79% | 1.77% | 0.626 µM | 101% | -36% | 0.269 µM | 0.8 µM | 0.33% | -48.5% | 1.54 µM | 65.3% | 1.89 µM | growth at 10 µM (HOP-92 [3]): 37.4%; GI50 (A498): 1.31 µM; growth at 10 µM (HT-29): 22.7%; GI50 (LOX IMVI): 0.337 µM
5 | CC(C)=CCC/C(C)=C/CC/C(C)=C/CC[C@]1(C)CCc2c3c(c(C)c(C)c2O1)OCN(CCCCO)C3 | 108% | 3.45 µM | 97.2% | > 10 µM | 5.15 µM | 5.99 µM | 1.94 µM | 112% | 83.1% | 76.8% | 1.84 µM | 100% | 10.1% | 2.9 µM | 2.2 µM | 57% | 48.2% | 3.11 µM | 88.8% | > 10 µM | IC50 (MCF7 [8]): > 20 µM; GI50 (A498): > 10 µM; growth at 10 µM (HT-29): 54.4%; GI50 (LOX IMVI): 2.22 µM
